By IC50 is commonly meant the concentration that inhibits the measured activity by half. Read a high IC50 as weaker potency in that assay.

The text below walks through data of article PMC3435882 (Molecular imaging and biology : MIB : the official …, 2009).

For data set [1], the target named is T1, MMP-2 (Homo sapiens, UniProt P08253).
T1 sequence (P08253 110-660): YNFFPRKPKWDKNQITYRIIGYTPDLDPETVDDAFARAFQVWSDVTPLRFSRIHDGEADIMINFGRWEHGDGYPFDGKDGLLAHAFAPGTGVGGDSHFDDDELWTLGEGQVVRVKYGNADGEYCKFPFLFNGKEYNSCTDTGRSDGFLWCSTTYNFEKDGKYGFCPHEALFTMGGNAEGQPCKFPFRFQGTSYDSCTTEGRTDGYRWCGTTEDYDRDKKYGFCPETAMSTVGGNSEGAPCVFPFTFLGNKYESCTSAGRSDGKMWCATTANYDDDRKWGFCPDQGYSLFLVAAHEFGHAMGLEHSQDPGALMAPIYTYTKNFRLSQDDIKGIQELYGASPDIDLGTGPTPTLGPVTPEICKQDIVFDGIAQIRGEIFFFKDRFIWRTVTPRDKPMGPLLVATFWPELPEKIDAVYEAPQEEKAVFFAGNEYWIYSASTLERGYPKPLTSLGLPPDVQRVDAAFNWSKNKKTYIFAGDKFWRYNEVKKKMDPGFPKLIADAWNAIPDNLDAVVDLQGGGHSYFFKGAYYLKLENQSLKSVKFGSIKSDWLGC
Put plainly: In vitro β-casein degradation assay. The format is biochemical. The conditions noted are these: 0, 10, 50, 200 μM; SDS-PAGE.

Data set [2] relates to U87 cells. In words: Fluorescence microscopy, probe uptake in U87 cells. The format is cell-based, human. Conditions: for uptake/binding in U87 cells: 10 μM, 37°C, 5 min. The method in brief:
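U87 cells grown in DMEM/F-12 with 10% FBS were seeded on cover slips overnight. For blocking, cells were pretreated with doxycycline (5, 25, 100 μM) or unlabelled peptide, then given 10 μM Cy5.5-labelled test compound; uptake samples received the probe alone (10 μM, 37°C, 5 min). After two PBS washes, cells were fixed and stained with 1 μM Sytox Green in 95% ethanol (15 min). Fluorescence microscopy was at ×60.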

The test system of another data set is PC-3 tumors. The format is in vivo, mice. Conditions: for tumor uptake in intratibial PC-3 tumors: 48 hr after intravenous injection, 15 nmol/mouse.
Data set [3] deals with T1, MMP-2. In words: In vitro MMP-2 inhibition assay. The format is biochemical. The conditions noted are these: MMP-2 Inhibition IC50, APMA-activated MMP-2, 1 hr preincubation at 37°C. The method, boiled down: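 Commercial MMP-2 was activated with APMA. Test compound was preincubated with activated enzyme (40 ng/200 μl) for 1 hr at 37°C, then biotinylated gelatinase substrate was added for 1 hr. The mixture was moved to a biotin-binding plate (30 min, 37°C) and washed. Streptavidin-enzyme conjugate and chromogenic substrate followed, and OD at 450 nm gave relative gelatinase activity.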

The subject of data set [4] is gelatinase activity in U87 cell lysates. In words: Gelatin zymography. Type of data set: biochemical, human. Conditions: U87 cell lysate, doxycycline 100 μM in incubation buffer. The method in brief:
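U87 cells were lysed in 1% Triton X-100, 50 mM Tris-HCl pH 7.6, 200 mM NaCl, 10 mM CaCl₂, then spun 10 min at 9700 × g. Supernatant was diluted 1:4 in SDS sample buffer, loaded at equal protein and run on 10% gels containing 1 mg/ml gelatin. Gels were washed 4 hr in Triton/CaCl₂ buffer and developed overnight at 37°C (pH 7.6), with doxycycline added, then Coomassie-stained.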

Data set [5] deals with U87 cells. In words: Confocal microscopy of U87 cells. The conditions noted are these: 5 min. The format is cell-based, human. The method in brief: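 U87 cells (1 × 10⁵) on cover slips in 24-well plates were exposed to 10 μM Cy5.5-labelled test compound or free Cy5.5. They were held 5 min at 4°C or 37°C in the dark, then washed twice with PBS. Nuclei were stained with 1 μM Sytox Green. After two more PBS washes, slides were mounted for confocal imaging at emission 693 nm (Cy5.5) and 488 nm (Sytox Green).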

For the next data set, the system named is A549 cells. In words: Fluorescence microscopy, probe uptake in A549 cells. Conditions: 10 μM, 37°C, 5 min. Type of data set: cell-based, human. The method, boiled down:
(§1)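 Cells were kept in DMEM/F-12 with 10% FBS at 37°C, 5% CO₂, seeded on cover slips and incubated overnight. Cy5.5-labelled test compound (10 μM) was added for 5 min at 37°C. Cells were washed twice with PBS, then fixed and nuclear-stained with 1 μM Sytox Green in 95% ethanol for 15 min. Fluorescence microscopy was at ×60.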

In another data set the test system is U87 brain tumors. In words: In vivo and ex vivo NIRF imaging of intracranial U87 tumors. Set-up: species or system mice. The conditions noted are these: 24 hr after intravenous administration, 15 nmol/mouse.
The next data set deals with PC-3 cells. Put plainly: Fluorescence microscopy, probe uptake in PC-3 cells. Type of data set: cell-based, human. The conditions noted are these: 10 μM, 37°C, 5 min. The method, boiled down: as §1
Data set [6] in a line: Stability study in serum-containing culture medium. Conditions: DMEM/F-12 with 10% fetal bovine serum, 25°C, over 3 hr, HPLC. Type of data set: in vitro ADME. The method in brief: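 Peptides were incubated at 25°C in DMEM/F-12 containing 10% FBS. Aliquots taken at intervals were analysed by reverse-phase C-18 HPLC using an acetonitrile/water gradient with 0.1% TFA and UV detection at 230 nm. Intact-peptide peak area was expressed as a percentage of the 0-min area.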

Bridge positions count the residues as written; N and C are the ends. Square brackets hold non-standard residues; d marks the D form. Peptide text beside a SMILES is read from it. Cy5.5 = cyanine dye Cy5.5, conjugated as the NHS ester; βAla = NCCC(=O)O

As to “Cy5.5-c(CTTHWGFTLC)NH2 ({Cy5.5}-CTTHWGFTLC-NH2; disulfide 1-10) [Cy5.5-C1]”, the “inhibition of β-casein degradation by MMP-2” value with MMP-2 [1] was “inhibited the degradation of β-casein in a dose-dependent manner”. Besides, the “uptake/binding in U87 cells” value in the data set with U87 cells [2] is listed as “to a less degree”. Further, the “tumor uptake in intratibial PC-3 tumors” value in the data set on PC-3 tumors was “tumor targeting could not be detected”.
For the compound `CC(C)C[C@@H]1NC(=O)[C@H]([C@@H](C)O)NC(=O)[C@H](Cc2ccccc2)NC(=O)CNC(=O)[C@H](Cc2c[nH]c3ccccc23)NC(=O)[C@H](Cc2c[nH]cn2)NC(=O)[C@H]([C@@H](C)O)NC(=O)[C@H]([C@@H](C)O)NC(=O)[C@H](C)NC(=O)CCNC1=O` [C3, c(ATTHWGFTL-β-Ala)] (cyclo(ATTHWGFTL[βAla])), the midpoint of inhibition at MMP-2 [3], the IC50, lay at 83.9 µM.
With `C[C@H]1c2cccc(O)c2C(=O)C2=C(O)[C@]3(O)C(=O)C(C(N)=O)=C(O)[C@@H](N(C)C)[C@@H]3[C@@H](O)[C@@H]21` [doxycycline, reference compound], the “blocking of Cy5.5-C6 binding to U87 cells” value in the data set on U87 cells [2] (doxycycline 25 and 100 μM followed by Cy5.5-C6 10 μM) was “partially blocked”. Further, in the data set on PC-3 tumors (co-injection with doxycycline (data not shown)), the “blocking of in vivo uptake of Cy5.5-C6 in PC-3 tumors” value is “could not be blocked”. Moreover, in data set [4], the “blocking of gelatinase activity in zymography” value was “could be blocked”.
Regarding Cy5.5 [reference compound], the “cell uptake and distribution at 37°C” value in the data set with U87 cells [5] is recorded as “minimal uptake”. In the data set on U87 cells [2], the “uptake/binding in U87 cells” value is reported as “did not bind to the cells”.
“Cy5.5-c(KAHWGFTLD)NH2 ({Cy5.5}-KAHWGFTLD-NH2; lactam 1-9) [Cy5.5-C6]”: the “binding to A549 cells (minimal MMP-2 activity)” value with A549 cells is “did not bind”. The “cell uptake at 4°C” value with U87 cells [5] (4°C) is “substantially reduced”. In the data set with U87 cells [5], the “cell uptake and distribution at 37°C” value was “distributed to cell cytosol and nuclei”. Besides, the “inhibition of β-casein degradation by MMP-2” value with MMP-2 [1] is reported as “inhibited the degradation of β-casein in a dose-dependent manner”. Besides, the “uptake/binding in U87 cells” value with U87 cells [2] was “rapidly taken up”. Besides, the “tumor uptake in intratibial PC-3 tumors” value in the data set on PC-3 tumors is “clearly visualized”. For the same compound, the “localization to orthotopic U87 gliomas” value in the data set on U87 brain tumors is recorded as “readily visible”. Moreover, the “uptake in PC-3 cells” value in the data set on PC-3 cells is listed as “taken up”.
For the compound “Cy5.5-c(KHGLTWFAD)NH2 ({Cy5.5}-KHGLTWFAD-NH2; also: cyclic, ring type and sites not given here) [Cy5.5-C7]”, in the data set on PC-3 tumors, the “tumor uptake in intratibial PC-3 tumors” value was “not taken up by the tumors”.
`CC(C)C[C@@H]1NC(=O)[C@H]([C@@H](C)O)NC(=O)[C@H](Cc2ccccc2)NC(=O)CNC(=O)[C@H](Cc2c[nH]c3ccccc23)NC(=O)[C@H](Cc2c[nH]cn2)NC(=O)[C@H]([C@@H](C)O)NC(=O)[C@H]([C@@H](C)O)NC(=O)[C@@H](N)CSSC[C@@H](C(N)=O)NC1=O` [C1, c(CTTHWGFTLC)NH2, reference compound] (H-CTTHWGFTLC-NH2; disulfide 1-10): half-maximal inhibition against MMP-2 [3] (IC50) was put at 30.3 µM. Besides, the “stability of intact peptide” value in data set [6] is reported as “completely degraded”.
